# Reference: ChEMBL document CHEMBL4219194, “Diversity-oriented synthesis of pyrazoles derivatives from flavones and isoflavones leads to the discovery of promising reversal agents of fluconazole resistance in Candida albicans” (2018)
# What was measured:
# Assay type in all cases: functional
# [1] = test system: Candida albicans; assay: Potentiation of fluconazole-induced antifungal activity against fluconazole-resistant Candida albicans 28A after 48 hrs by broth microdilution checkerboard method
# In short: (§1)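 Checkerboard dose-response matrix on strain 28A with gradients of fluconazole and the test compound in RPMI 1640, read after 48 h at 35 °C. MIC80 is taken alone and in combination, and FICI is calculated. Synergy is FICI ≤0.5, indifference >0.5-4, and antagonism >4.0.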
# [2] = test system: Candida albicans; assay: Synergistic antifungal activity against fluconazole-resistant Candida albicans 28A after 48 hrs in presence of fluconazole by broth microdilution checkerboard method; in short: as §1
# [3] = test system: Candida albicans; assay: Antifungal activity against Candida albicans SC5314 after 48 hrs by broth microdilution method; details: SC5314, 48 h
# In short: (§2)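 MIC80 read by broth microdilution, with fluconazole as the positive antifungal agent. Values are reported in µg/mL as means of three independent experiments. Strains: wild-type SC5314 and DSY654, which lacks the Cdr1 and Cdr2 efflux pumps.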
# [4] = test system: Candida albicans; assay: Antifungal activity against fluconazole-resistant Candida albicans 28A after 48 hrs by broth microdilution method
# In short: (§3)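 Clinical fluconazole-resistant isolates tested in broth microdilution with the compound alone. The endpoint is MIC80, the lowest concentration giving 80% growth inhibition, in µg/mL.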
# [5] = test system: Candida albicans; assay: Antifungal activity against CDR1 and CDR2 efflux pump deficient Candida albicans DSY654 after 48 hrs by broth microdilution method; details: DSY654, 48 h; in short: as §2
# [6] = test system: Candida albicans; assay: Potentiation of fluconazole-induced antifungal activity against fluconazole-resistant Candida albicans 28A assessed as fluconazole MIC80 after 48 hrs by broth microdilution checkerboard method; in short: as §1
# [7] = test system: Candida albicans; assay: Potentiation of fluconazole-induced antifungal activity against drug-resistant Candida albicans 28I after 48 hrs by broth microdilution checkerboard method
# In short: (§4)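 Broth microdilution checkerboard of fluconazole crossed with the test compound against clinical FLC-resistant isolates. MIC80 is read for each agent alone and in combination, and FICI is calculated. Synergy is FICI ≤0.5, indifference >0.5-4, and antagonism >4.0.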
# [8] = test system: Candida albicans; assay: Antifungal activity against drug-resistant Candida albicans 28I after 48 hrs by broth microdilution method; in short: as §3
# [9] = test system: Candida albicans; assay: Synergistic antifungal activity against drug-resistant Candida albicans 28I after 48 hrs in presence of fluconazole by broth microdilution checkerboard method; in short: as §4
# [10] = test system: Candida albicans; assay: Potentiation of fluconazole-induced antifungal activity against drug-resistant Candida albicans 28I assessed as fluconazole MIC80 after 48 hrs by broth microdilution checkerboard method; in short: as §4
# [11] = test system: Candida albicans; assay: Potentiation of fluconazole-induced antifungal activity against drug-resistant Candida albicans 28J assessed as fluconazole MIC80 after 48 hrs by broth microdilution checkerboard method; in short: as §4
# [12] = test system: Candida albicans; assay: Potentiation of fluconazole-induced antifungal activity against drug-resistant Candida albicans 28J after 48 hrs by broth microdilution checkerboard method; in short: as §4
# [13] = test system: Candida albicans; assay: Antifungal activity against drug-resistant Candida albicans 28J after 48 hrs by broth microdilution method; in short: as §3
# [14] = test system: Candida albicans; assay: Synergistic antifungal activity against drug-resistant Candida albicans 28J after 48 hrs in presence of fluconazole by broth microdilution checkerboard method; in short: as §4
SMILES,fractional inhibitory concentration index (FICI) [1],MIC80 [2],MIC80 [3],MIC80 [4],MIC80 [5],MIC80 [6],fractional inhibitory concentration index (FICI) [7],MIC80 [8],MIC80 [9],MIC80 [10],MIC80 [11],fractional inhibitory concentration index (FICI) [12],MIC80 [13],MIC80 [14]
COc1ccc(-c2cc(-c3ccccc3)nn2CCO)c(O)c1OC,2,> 128 µg/mL,> 128 µg/mL,> 128 µg/mL,> 128 µg/mL,> 128 µg/mL,–,–,–,–,–,–,–,–
COc1ccc(-n2nc(-c3ccccc3)cc2-c2ccc(OC)c(OC)c2O)cc1,2,> 128 µg/mL,> 128 µg/mL,> 128 µg/mL,8 µg/mL,> 128 µg/mL,–,–,–,–,–,–,–,–
COc1cc(O)c(-c2cc(-c3ccccc3)n[nH]2)c(OC)c1,0.252,8 µg/mL,8 µg/mL,32 µg/mL,1 µg/mL,0.25 µg/mL,0.252,32 µg/mL,8 µg/mL,0.25 µg/mL,0.5 µg/mL,0.254,32 µg/mL,8 µg/mL
COc1ccc(-c2cn(-c3ccccc3)nc2-c2c(O)cc(OC)cc2OC)cc1,2,> 128 µg/mL,> 128 µg/mL,> 128 µg/mL,> 128 µg/mL,> 128 µg/mL,–,–,–,–,–,–,–,–
OC(Cn1cncn1)(Cn1cncn1)c1ccc(F)cc1F [FLUCONAZOLE],–,–,2 µg/mL,> 128 µg/mL,0.25 µg/mL,–,–,> 128 µg/mL,–,–,–,–,> 128 µg/mL,–
